Bioassay records as filed in PubChem BioAssay.
TAAR1 antagonist: human TAAR1 antagonism | Q96RJ0 | CHO RD-HGA16 TAAR1, Fluo-8 calcium fluorescence, antagonist | inhibition, % at 3 µM | 1.5% of 360,000 active | AID 624466;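 active = inhibition above a per-plate cutoff, the mean inhibition of test compounds on that plate plus 3 SD, cut at about 49% in these data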;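 note: 0% = DMSO plus EC80 beta-PEA response and 100% = DMSO alone without agonist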
Target sequence (Q96RJ0 whole entry, looked up): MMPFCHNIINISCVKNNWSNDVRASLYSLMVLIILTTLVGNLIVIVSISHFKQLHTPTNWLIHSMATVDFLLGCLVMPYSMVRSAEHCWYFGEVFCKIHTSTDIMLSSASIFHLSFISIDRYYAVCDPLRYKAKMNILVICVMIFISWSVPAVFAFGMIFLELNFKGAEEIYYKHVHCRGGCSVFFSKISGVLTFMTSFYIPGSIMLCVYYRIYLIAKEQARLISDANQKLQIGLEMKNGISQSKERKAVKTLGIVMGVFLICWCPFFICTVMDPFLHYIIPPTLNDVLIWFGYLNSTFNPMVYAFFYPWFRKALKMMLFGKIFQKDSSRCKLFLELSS
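System: CHO RD-HGA16 cells bearing hTAAR1. Reagent: EC80 β-phenethylamine stimulus. Schedule: seeding 17-24 h prior, 75-min 37 °C, 30-min RT dye loading. Signal: Fluo-8 intracellular calcium dye fluorescence, real-time kinetic reads. Read-out: % inhibition from peak post-agonist over basal fluorescence ratio. Benchmarks: vehicle wells and EC80 agonist wells. Replicates: n of 1.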
OXTR potentiate: human OXTR potentiation | P30559 | CHO-OTR cells, Fluo-8 calcium fluorescence, potentiator mode; 0% = oxytocin EC15, 100% = EC100 | activation, % at 3 µM | 0.061% of 320,000 active;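 active = activation above that plate's cutoff, the mean activation of tested compounds plus 3 SD, cut at about 6.6% in these data, passing the limit was not always enough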;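 note: 100% uses oxytocin at 75 nM as the full agonist control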
Target sequence (P30559 whole entry, looked up): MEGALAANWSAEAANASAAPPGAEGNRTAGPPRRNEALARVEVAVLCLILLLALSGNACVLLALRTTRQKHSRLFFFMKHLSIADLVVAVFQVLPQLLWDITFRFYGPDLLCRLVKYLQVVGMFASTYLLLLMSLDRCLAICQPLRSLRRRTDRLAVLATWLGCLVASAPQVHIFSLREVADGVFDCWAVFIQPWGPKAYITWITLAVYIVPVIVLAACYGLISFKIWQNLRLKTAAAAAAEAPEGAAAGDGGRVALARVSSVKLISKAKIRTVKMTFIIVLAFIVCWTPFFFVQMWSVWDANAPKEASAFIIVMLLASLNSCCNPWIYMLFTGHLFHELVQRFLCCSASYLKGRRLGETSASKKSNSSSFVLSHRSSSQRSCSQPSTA
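Replication – single well per compound, singlicate · Assay system – CHO cell line stably expressing human OTR · Timing – 6 min pre-incubation, 100 s read · Measure – normalized max/min fluorescence ratio, % activation · Doses – 3.0 µM, one dose · Detection – Fluo-8 calcium dye fluorescence · Probe or stimulus – oxytocin near EC15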
OXTR ag: activates the human oxytocin receptor. P30559. CHO-OTR cells, Fluo-8 calcium fluorescence; normalized: DMSO 0%, oxytocin 100%. activation, % at 3 µM. 0.32% of 320,000 active;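 active = activation above the mean of all tested compounds plus 3 SD, cutoff set per screening run, cut at about 20% in these data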;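 note: peak over basal fluorescence ratio from a 100 s FLIPR kinetic read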
V1R ag counter: counter-screen for oxytocin receptor agonists: human V1a receptor agonists; 0.25% of 320,000 active; CHO-V1R cells, Fluo-8 calcium fluorescence, agonist mode; 0% DMSO, 100% 3 nM vasopressin; P37288; activation, % at 3 µM;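 active = activation above the mean activation of all tested compounds plus 3 SD, per screening run, cut at about 20% in these data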;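 note: signal is peak over basal fluorescence ratio across a 100 second FLIPR read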
TAAR1 agonist: human TAAR1 agonism; activation, % at 3 µM; 0.99% of 360,000 active; AID 624467; CHO RD-HGA16 TAAR1, Fluo-8 calcium fluorescence; vehicle wells 0%, saturating PEA agonist 100%; Q96RJ0;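 active = activation above the mean activation of all test compounds in the run plus 3 SD, cut at about 38% in these data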
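Assay system – CHO-derived RD-HGA16 cells with stable Gα16 and human TAAR1 · Compound dosing – one-point dosing at 3 µM (nominal) · Incubation – 17-24 h seeding, 75 min 37 °C dye, 30 min RT · Measured by – kinetic Fluo-8 calcium fluorescence · Control set – DMSO vehicle as 0%, PEA at EC100 as 100% · Repeats – single well for each compound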
nonsel antag count: nonselective antagonist in TAAR1 antagonist counter-screen. shares compounds with TAAR1 antagonist. counterscreen cell line, calcium fluorescence, antagonist mode. inhibition, % at 3 µM. 77% of 2,400 active. AID 651780; in the data active = inhibition above about 22%;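 note: CHO-Ga16 host cells stimulated with ATP at an EC80 level; 0% = agonist EC80 plus vehicle and 100% = vehicle without agonist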
TAAR1 ant conf: human TAAR1 antagonism, confirmed | 40% of 2,400 active | AID 651785 | shares compounds with TAAR1 antagonist | inhibition, % at 3 µM | TAAR1-expressing cells, fluorescence antagonist read-out; in the data active = inhibition above about 49%;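 note: CHO-Ga16 host cells challenged with agonist PEA near its EC80; 0% = agonist at EC80 plus vehicle and 100% = vehicle with no agonist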
Ga16 nonsel ag: counter-screen for TAAR1 antagonists: nonselective Ga16 agonists. shares compounds with TAAR1 antagonist. Ga16-expressing cells, calcium fluorescence, agonist counterscreen. activation, % at 3 µM. 18% of 2,400 active; in the data active = activation above about 12%;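 note: 0% = vehicle wells and 100% = saturating stimulus response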
TAAR1 ag counter: counter-screen for human TAAR1 antagonists: TAAR1 agonists. 2% of 2,400 active. hTAAR1 cell line, fluorescence activation, agonist mode. shares compounds with TAAR1 antagonist. activation, % at 3 µM; in the data active = activation above about 37%;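 note: CHO cells stably expressing TAAR1 with calcium dye readout; 0% = DMSO vehicle and 100% = full agonist response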
Starred values were filed as active, the others as inactive; nt = not tested or not shown. This is a sample that favours compounds with a hit; in the whole collection about 2.3% have one here.

SMILES | TAAR1 antagonist | OXTR potentiate | OXTR ag | V1R ag counter | TAAR1 agonist | nonsel antag count | TAAR1 ant conf | Ga16 nonsel ag | TAAR1 ag counter
CCCCCc1c(-c2ccc(Cl)cc2)ncn1CCc1ccccc1OC | 19.1 | nt | nt | nt | 27.6 | nt | nt | nt | nt
Cn1nc(C(=O)N2CCN(c3cccc(Cl)c3)CC2)c2c1-c1ccccc1S(=O)(=O)C2 | 42.4 | -14.3 | 4.2 | 7.9 | 10.8 | nt | nt | nt | nt
OCCNCC(O)Cn1c2ccccc2c2ccccc21 (stereo unspecified) | -30.0 | -9.8 | 1.1 | -0.3 | 1.5 | nt | nt | nt | nt
Cc1ccc(C)c(NC(=O)C(Sc2nc3ccccc3c(=O)n2CC(C)C)c2ccccc2)c1 (stereo unspecified) | 55.9* | -1.9 | -1.4 | 1.0 | 6.5 | 28.3* | 50.3* | 2.6 | 1.2
NC(=O)c1nsc(C(=O)N(Cc2ccco2)C(C(=O)NCc2ccc(F)cc2)c2ccc(O)cc2)c1N (stereo unspecified) | 77.6* | -15.7 | 2.2 | 1.3 | 14.0 | 36.6* | 55.9* | 10.2 | 11.6
CC(C)(C)c1cc(C(=O)NCc2cc(F)cc3c2OCOC3)n(Cc2ccccc2)n1 | 81.2* | -15.1 | -2.5 | -2.2 | 3.8 | 33.6* | 54.8* | 4.7 | 1.5
COc1ccc(Nc2nc(C(=O)N3CCc4ccccc4C3)cs2)cc1 | 16.0 | -11.6 | -2.0 | -0.6 | 23.2 | nt | nt | nt | nt
O=C(CSc1ccccn1)Nc1cccc(NC(=O)CSc2ccccn2)n1 | 59.9* | -13.9 | 2.8 | -0.3 | 30.9 | 33.6* | 46.3 | 14.1* | 12.4
CCC(=O)Nc1cccc(-c2nnc(-c3cccc(NC(=O)CC)c3)o2)c1 | 55.8* | -9.6 | 1.3 | 1.6 | 21.4 | 22.5* | 42.8 | 6.7 | 9.2
CCCCCCSc1cccc(-c2nc3cc(C)ccn3c2NCc2ccccc2)c1 | -26.3 | -7.3 | -1.1 | 0.8 | 0.7 | nt | nt | nt | nt
COc1ccc(/C=N/Nc2ccc([N+](=O)[O-])cc2)cc1Cn1cc([N+](=O)[O-])cn1 | 55.4* | -12.9 | -0.4 | 0.0 | 10.1 | 25.8* | 28.2 | 6.1 | 4.2
CCCOc1ccc(Cl)cc1/C=C1/C(=O)ON=C1C | -18.2 | -11.4 | 2.1 | 0.7 | 0.6 | nt | nt | nt | nt
COc1ccc(Br)c(C(=O)OCC(=O)N2CCC(Cc3ccccc3)CC2)c1 | 29.1 | nt | nt | nt | 1.3 | nt | nt | nt | nt
Cc1ccc(C(C(=O)NCc2ccc(F)cc2)N(Cc2ccco2)C(=O)c2snc(C(N)=O)c2N)o1 (stereo unspecified) | 63.2* | -7.1 | 2.5 | 3.0 | 21.7 | 31.2* | 61.6* | 11.1 | 23.5
O=C(c1ccco1)N1CCN(C(c2ccccc2Cl)c2nnnn2Cc2ccco2)CC1 (stereo unspecified) | 62.5* | -8.2 | 4.6 | 0.5 | 18.1 | 34.9* | 55.3* | 10.5 | 8.9
CC(C)(C)C#CCn1c(/C=[N+](\[O-])C2CCCCC2)nc2ccccc21 | nt | -12.4 | -2.4 | -0.2 | nt | nt | nt | nt | nt
COCCNc1nc(NC(C)C)nc2ccsc12 | -13.3 | nt | nt | nt | 16.2 | nt | nt | nt | nt
COc1cc(/C=N/NC(=O)CSc2cc(C)c(Br)cc2C)ccc1O | 66.3* | -24.1 | 11.6 | 6.4 | 23.7 | 38.1* | 58.6* | 12.8* | 16.1
CCCCNC(=O)C1(C)CCN1C(=O)c1ccc2c(c1)CCO2 (stereo unspecified) | -3.4 | nt | nt | nt | 0.2 | nt | nt | nt | nt
Cc1ccc(-c2c(C(=O)N/N=C/c3ccc4c(c3)OCO4)nnn2-c2nonc2N)cc1 | 27.8 | -9.1 | 14.9 | 4.2 | 25.8 | nt | nt | nt | nt
CCc1cc2c(COC(=O)c3cccc(NS(C)(=O)=O)c3)cc(=O)oc2cc1O | 64.7* | -12.3 | 2.1 | 2.8 | 4.5 | 33.0* | 38.9 | 4.2 | 2.1
CCOc1ccccc1NC(=O)c1cc(-c2cc(OC)c(OC)c(OC)c2)nc2ccccc12 | 59.3* | -6.4 | -0.6 | 1.2 | 5.8 | 28.9* | 50.6* | 4.3 | 2.0
Cc1ccc(CNC(=O)CC[C@H]2O[C@@H](n3cc(C)c(=O)[nH]c3=O)C[C@@H]2O)o1 | 2.6 | nt | nt | nt | 2.7 | nt | nt | nt | nt
CN(C(=O)COC(=O)c1ccc(Cl)s1)C1(C#N)CCCCC1 | 6.7 | nt | nt | nt | 0.0 | nt | nt | nt | nt
CCN(CC)S(=O)(=O)c1cc(NC(=O)c2ccccc2OCc2c(C)noc2C)ccc1C | 63.6* | nt | nt | nt | 2.9 | 24.3* | 44.0 | 2.6 | -1.8
SMILES | TAAR1 antagonist | OXTR potentiate | OXTR ag | V1R ag counter | TAAR1 agonist | nonsel antag count | TAAR1 ant conf | Ga16 nonsel ag | TAAR1 ag counter
OC[C@H]1O[C@@H](c2nc3ccc(-c4nc(-c5cccs5)no4)cc3[nH]2)C[C@@H]1O | 9.3 | nt | nt | nt | 3.9 | nt | nt | nt | nt
CCOC(=O)C1CCCN(c2c(C(=O)c3ccccc3)cnc3ccc(OC)cc23)C1 (stereo unspecified) | 85.7* | -1.5 | -1.9 | -1.0 | 11.1 | 2.1 | 65.5* | 4.5 | 34.1
CC(=O)c1ccc(NC(=O)c2ccc(S(=O)(=O)c3ccccc3)cc2)cc1 | 69.4* | -9.0 | 6.6 | 6.7 | 20.6 | 38.7* | 61.1* | 12.4* | 15.7
CN(Cc1ccccc1)C(=O)COC(=O)C1CCN(S(=O)(=O)c2ccc3c(c2)OCCO3)CC1 | -8.2 | -14.7 | -0.2 | 1.7 | 2.8 | nt | nt | nt | nt
Cc1cc(-c2nc(C)c(-c3nnc(SCC(=O)Nc4ccc(Cl)cc4)n3C)s2)no1 | -10.9 | -11.7 | 0.0 | -0.2 | 2.4 | nt | nt | nt | nt
O=c1c2ccccc2nc(COc2ccccc2)n1/N=C/c1ccc(O)cc1O | 78.7* | -14.6 | 0.2 | 1.9 | 11.8 | 31.6* | 60.8* | 8.1 | 7.8
COc1ccc(C(=O)NC(=S)Nc2ccc(S(N)(=O)=O)cc2)cc1 | 10.8 | -6.4 | 0.5 | 1.1 | 0.3 | nt | nt | nt | nt
OCC1(Cc2ccccc2)CCN(C2CCN(c3ccc(F)c(F)c3)CC2)CC1 | 1.8 | -34.6 | 15.7 | 18.7 | 6.8 | nt | nt | nt | nt
COc1ccc(CNC(=O)C(c2cccs2)N(Cc2ccco2)C(=O)Cc2cccs2)cc1 (stereo unspecified) | 67.3* | -8.5 | 1.9 | 4.9 | 18.5 | 30.2* | 46.5 | 9.3 | 8.0
